Source: ChEMBL document CHEMBL3232850, “Anti-inflammatory labdane diterpenoids from Lagopsis supina” (J Nat Prod, 2014)

Experiments:
[1] = Antiinflammatory activity in […] BV2 cells assessed as inhibition of LPS-induced nitric oxide production at 80 uM by Griess assay; assay type: functional; conditions: Mus musculus, BV-2
[2] = Antiinflammatory activity in […] BV2 cells assessed as inhibition of LPS-induced nitric oxide production by Griess assay; assay type: functional, cell-based; conditions: BV-2
Procedure, shortened: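 BV-2 microglial cells were stimulated with lipopolysaccharide, and NO production was measured by the Griess assay. Inhibition is reported as IC50 values in μM.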

[3] = Cytotoxicity against […] LPS-treated BV2 cells assessed as cell viability up to 80 uM after 24 hrs by MTT assay; assay type: cell-based; conditions: bv-2, 24 h

| IC50 [2] | SMILES | inhibition at 80 µM [1] | Activity [3] |
| --- | --- | --- | --- |
| – | CC(=O)O[C@@H]1[C@H](O)[C@@H](C)[C@](O)(CCc2ccoc2)[C@@]2(C)CCCC(C)(C)[C@H]12 | < 50% | – |
| – | C[C@@H]1[C@@H](O)C(=O)[C@H]2C(C)(C)CCC[C@]2(C)[C@@]1(O)CCc1ccoc1 | < 50% | – |
| 14.9 µM | C[C@@H]1C(=O)C=C2C(C)(C)CCC[C@]2(C)[C@@]1(O)CCc1ccoc1 | – | Non-toxic |
| – | CC(=O)O[C@H]1[C@@H](O)[C@H]2C(C)(C)CCC[C@]2(C)[C@@](O)(CCc2ccoc2)[C@@H]1C | < 50% | – |
| – | CC(=O)O[C@@H]1[C@H](OC(C)=O)[C@@H](C)[C@](O)(CCc2ccoc2)[C@@]2(C)CCCC(C)(C)[C@H]12 | < 50% | – |
| – | CC(=O)O[C@@H]1[C@H](O)[C@@H](C)[C@]2(CC[C@@]3(CO[C@@H](O)C3)O2)[C@@]2(C)CCCC(C)(C)[C@H]12 | < 50% | – |
| – | CC(=O)O[C@@H]1[C@H](O)[C@@H](C)[C@]2(CC[C@]3(CO[C@@H](O)C3)O2)[C@@]2(C)CCCC(C)(C)[C@H]12 | < 50% | – |
| 16.2 µM | COC1C=C(CC[C@@]2(O)[C@H](C)[C@@H](O)[C@@H](OC(C)=O)[C@H]3C(C)(C)CCC[C@@]32C)C(=O)O1 (stereo not given in full) | – | Non-toxic |
| – | CC(=O)O[C@@H]1[C@H](O)[C@@H](C)[C@]2(CC[C@]3(CO[C@H](O)C3)O2)[C@@]2(C)CCCC(C)(C)[C@H]12 | < 50% | – |
| 34.9 µM | CCC(=O)C(OC(C)=O)[C@H]1C(C)(C)CCC[C@]1(C)C(=O)CCC1=CCOC1=O (stereo not given in full) | – | Non-toxic |
| – | C[C@@H]1[C@@H](O)[C@@H](O)[C@H]2C(C)(C)CCC[C@]2(C)[C@@]1(O)CCc1ccoc1 | < 50% | – |
| – | CC(=O)O[C@@H]1[C@H](O)[C@@H](C)[C@]2(CC[C@@]3(CO[C@H](O)C3)O2)[C@@]2(C)CCCC(C)(C)[C@H]12 | < 50% | – |
| – | CC1(C)CCC[C@@]2(C)C1=CC(=O)[C@](C)(O)[C@]2(O)CCc1ccoc1 | < 50% | – |
| – | CCC(=O)C(OC(C)=O)[C@H]1C(C)(C)CCC[C@]1(C)C(=O)CCc1ccoc1 (stereo not given in full) | < 50% | – |
| 34 µM | CC1=C(CCc2ccoc2)[C@@]2(C)CCCC(C)(C)C2=CC1=O | – | Non-toxic |

| SMILES | IC50 [2] | inhibition at 80 µM [1] | Activity [3] |
| --- | --- | --- | --- |
| O=c1c(O)c(-c2ccc(O)c(O)c2)oc2cc(O)cc(O)c12 [QUERCETIN] | 10 µM | – | – |
